According to ChEMBL document CHEMBL1800069, “Structure-based design of a new series of D-glutamic acid based inhibitors of bacterial UDP-N-acetylmuramoyl-L-alanine:D-glutamate ligase (MurD)” (J Med Chem, 2011):
Values after ≈ are worked out from the molar mass of the structure shown. Active and inactive are the calls of the source. The calls are words filed in the database; no cut-off is given here.

What was measured:
Escherichia coli [1] = assay: Inhibition of Escherichia coli MurD ligase catalyzed addition of D-Glu to UDP-MurNAc-L-Ala assessed as residual activity at 500 uM after 15 mins by colorimetric analysis
Summary of the method: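 E. coli MurD activity read by malachite green detection of released orthophosphate, with 0.01% Triton X-100 present. Residual activity (%) measured with 500 μM test compound. Values are the mean of two independent experiments, with standard deviations within ±10% of the mean.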

[2] = Inhibition of Escherichia coli MurD ligase catalyzed addition of D-Glu to UDP-MurNAc-L-Ala after 15 mins by colorimetric analysis
Summary of the method: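 Malachite green colorimetric detection of orthophosphate released by E. coli MurD ligase, with 0.01% Triton X-100 present to avoid aggregate-based nonspecific inhibition. IC50 is taken as the inhibitor concentration that leaves 50% residual enzyme activity.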

Pseudomonas aeruginosa = assay: Antibacterial activity against Pseudomonas aeruginosa ATCC 27853 after 18 to 24 hrs by CLSI method; format: functional, organism-based
Enterococcus faecalis = assay: Antibacterial activity against Enterococcus faecalis ATCC 29212 after 18 to 24 hrs by CLSI method; format: functional
Escherichia coli [3] = assay: Antibacterial activity against Escherichia coli ATCC 25922 after 18 to 24 hrs by CLSI method; format: functional, organism-based
Staphylococcus aureus = assay: Antibacterial activity against Staphylococcus aureus ATCC 29213 after 18 to 24 hrs by CLSI method; format: functional

Structure (SMILES) | Activity (Escherichia coli [1]) [%] | IC50 [2] [µM] | further results
O=C(O)CC[C@@H](NC(=O)c1cccc(CNc2cccc(OCC(=O)O)c2)c1)C(=O)O | 89 |  | 
O=C(O)CC[C@@H](NC(=O)c1cccc(CN(C(=O)CC(=O)O)c2ccc(/C=C3\SC(=O)NC3=O)cc2)c1)C(=O)O |  | 15 | 
O=C(O)CC[C@@H](NC(=O)c1cccc(CNc2ccc(OCC(=O)O)cc2)c1)C(=O)O | 87 |  | 
COC(=O)CC[C@@H](NC(=O)c1cccc(CN(C(=O)CC(=O)OC)c2ccc(/C=C3\SC(=S)NC3=O)cc2)c1)C(=O)OC |  |  | Activity (Pseudomonas aeruginosa): inactive; Activity (Enterococcus faecalis): inactive; Activity (Escherichia coli [3]): inactive; Activity (Staphylococcus aureus): inactive
COC(=O)CCC(=O)N(Cc1cccc(C(=O)N[C@H](CCC(=O)OC)C(=O)OC)c1)c1ccc(/C=C2\SC(=S)NC2=O)cc1 |  |  | Activity (Pseudomonas aeruginosa): inactive; Activity (Enterococcus faecalis): inactive; Activity (Escherichia coli [3]): inactive; Activity (Staphylococcus aureus): inactive
O=C(O)CCC(=O)N(Cc1cccc(C(=O)N[C@H](CCC(=O)O)C(=O)O)c1)c1ccc(/C=C2\SC(=S)NC2=O)cc1 |  | 7 | Activity (Pseudomonas aeruginosa): inactive; MIC (Enterococcus faecalis): 128 µg/mL (≈ 213 µM); Activity (Escherichia coli [3]): inactive; MIC (Staphylococcus aureus): 128 µg/mL (≈ 213 µM)
O=C(O)CC[C@@H](NC(=O)c1ccc2ccn(Cc3ccc(OCC(=O)O)cc3)c2c1)C(=O)O | 94 |  | 
O=C(O)CC[C@@H](NC(=O)c1cccc(CN(C(=O)C(=O)O)c2ccc(/C=C3\SC(=S)NC3=O)cc2)c1)C(=O)O |  | 5 | 
O=C(O)CCC(=O)N(Cc1cccc(C(=O)N[C@H](CCC(=O)O)C(=O)O)c1)c1ccc(/C=C2\SC(=O)NC2=O)cc1 |  | 105 | 
O=C(O)CC[C@@H](NC(=O)c1cccc(CN(C(=O)CC(=O)O)c2ccc(/C=C3\SC(=S)NC3=O)cc2)c1)C(=O)O |  | 3 | Activity (Pseudomonas aeruginosa): inactive; MIC (Enterococcus faecalis): 128 µg/mL (≈ 219 µM); Activity (Escherichia coli [3]): inactive
O=C(O)/C=C/c1ccc(NCc2cccc(C(=O)N[C@H](CCC(=O)O)C(=O)O)c2)cc1 | 96 |  | 

Second part, led by results:

Activity (Escherichia coli [1]) [%] | IC50 [2] [µM] | Structure (SMILES) | further results
 | 40 | O=C(O)CC[C@@H](NC(=O)c1cccc(CN(C(=O)C(=O)O)c2ccc(/C=C3\SC(=O)NC3=O)cc2)c1)C(=O)O | 
99 |  | O=C(O)CC[C@@H](NC(=O)c1cccc(CNc2ccc(/C=C3\NC(=O)NC3=O)cc2)c1)C(=O)O | 
88 |  | O=C(O)CC[C@@H](NC(=O)c1ccc(NCc2ccc(/C=C3\SC(=O)NC3=O)cc2)cc1)C(=O)O | 
 | 253 | O=C(O)CC[C@@H](NC(=O)c1cc(CNc2ccc(/C=C3\SC(=S)NC3=O)cc2)ccc1F)C(=O)O | 
71 |  | O=C(O)CC[C@@H](NC(=O)c1cc(CNc2ccc(/C=C3\SC(=O)NC3=O)cc2)ccc1F)C(=O)O | 
85 |  | N=C1NC(=O)/C(=C/c2ccc(NCc3cccc(C(=O)N[C@H](CCC(=O)O)C(=O)O)c3)cc2)S1 | 
 | 124 | O=C(O)CC[C@@H](NC(=O)c1cc(CNc2ccc(/C=C3\SC(=S)NC3=O)cc2)ccc1O)C(=O)O | 
